Measurements from ChEMBL document CHEMBL3774372, “Design, physico-chemical properties and biological evaluation of some new N-[(phenoxy)alkyl]- and N-{2-[2-(phenoxy)ethoxy]ethyl}aminoalkanols as anticonvulsant agents” (Bioorg Med Chem, 2016).
Active and inactive are the calls of the source.

Assays:
Jurkat = assay: Displacement of [3H]DTG from sigma receptor in human jurkat cells at 10^-5 M; type: cell-based
How it was run: (§1)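 Radioligand binding screen run at a single test concentration of 10^-5 M. Each target used its stated receptor source (human recombinant CHO or HEK-293 cells, endogenous cell lines, or rat tissue membranes) with the listed radioligand.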

[1] = molecular target: D(3) dopamine receptor (Homo sapiens) (UniProt P35462); assay: Displacement of [3H]methylspiperone from human recombinant Dopamine D3 receptor expressed in CHO cells at 10^-5 M; type: cell-based
How it was run: (§2)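 Radioligand displacement screen with the test agent at a single 10^-5 M concentration; receptor source and radioligand per target as tabulated (recombinant human cell lines or rat cerebral cortex/urinary bladder).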

[2] = molecular target: Type-2 angiotensin II receptor (Homo sapiens) (UniProt P50052); assay: Displacement of [125I]CGP42112A from human recombinant AT2 receptor expressed in HEK293 cells at 10^-5 M; type: cell-based; how it was run: as §1
Rattus norvegicus [3] = assay: Anticonvulsant activity in pilocarpine-induced status epilepticus Sprague-Dawley rat model at 30 mg/kg, ip after 4 hrs during post stage 3 seizure; type: functional, organism-based
How it was run: (§3)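 Rats given pilocarpine 50 mg/kg ip and observed to first convulsive seizure (Racine stage 3–5, time zero); test drug then given ip in 0.5% methylcellulose. Efficacy = halting further stage 3–5 convulsive seizures; scored protected/tested, time after first stage 3 seizure.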

[4] = molecular target: Adenosine receptor A2a (Homo sapiens) (UniProt P29274); assay: Displacement of [3H]CGS 21680 from human recombinant adenosine A2a receptor expressed in HEK293 cells at 10^-5 M; type: cell-based; how it was run: as §1
[5] = molecular target: 5-hydroxytryptamine receptor 7 (Homo sapiens) (UniProt P34969); assay: Displacement of [3H]LSD from human recombinant 5-HT7 receptor expressed in CHO cells at 10^-5 M; type: cell-based; how it was run: as §1
Rattus norvegicus [6] = assay: Anticonvulsant activity in pilocarpine-induced status epilepticus Sprague-Dawley rat model at 30 mg/kg, ip after 0.5 hrs during post stage 3 seizure; type: functional, organism-based; how it was run: as §3
[7] = molecular target: Galanin receptor type 1 (Homo sapiens) (UniProt P47211); assay: Displacement of [125I]galanin from human recombinant GAL1 receptor expressed in HEK293 cells at 10^-5 M; type: cell-based; how it was run: as §1
[8] = molecular target: Muscarinic acetylcholine receptor M3 (Homo sapiens) (UniProt P20309); assay: Displacement of [3H]4-DAMP from human recombinant muscarinic M3 receptor expressed in CHO cells at 10^-5 M; type: cell-based; how it was run: as §1
Rattus norvegicus [9] = species on record: Rattus norvegicus; assay: Displacement of [3H]GABA from rat cerebral cortex GABA receptor at 10^-5 M; type: tissue-based; how it was run: as §1
Mus musculus [10] = assay: Anticonvulsant activity in mouse assessed as protection against subcutaneous pentylenetetrazol-induced seizures at 30 mg/kg, ip measured after 4 hrs; type: functional, organism-based
How it was run: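 Mice dosed ip as 0.5% methylcellulose suspension; pentylenetetrazole 85 mg/kg in 0.9% NaCl injected subcutaneously into posterior midline, animals watched at least 30 min. Protection = no threshold seizure (single clonic spasm episode lasting ≥5 s); scored protected/tested.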

[11] = molecular target: Somatostatin receptor (Mus musculus) (UniProt P30935+O08858+P30875+P30873+P49660); assay: Displacement of [125I]Tyr11-somatostatin-14 from somatostatin receptor in mouse AtT20 cells at 10^-5 M; type: cell-based; how it was run: as §1
Rattus norvegicus [12] = species on record: Rattus norvegicus; assay: Displacement of [3H]D888 from rat cerebral cortex L-type calcium channel verapamil binding site at 10^-5 M; type: tissue-based; how it was run: as §1
[13] = molecular target: Mu-type opioid receptor (Homo sapiens) (UniProt P35372); assay: Displacement of [3H]DAMGO from human recombinant Mu-type opioid receptor expressed in CHO cells at 10^-5 M; type: cell-based; how it was run: as §1
[14] = molecular target: Sodium-dependent serotonin transporter (Homo sapiens) (UniProt P31645); assay: Displacement of [3H]imipramine from human recombinant 5-HT transporter expressed in CHO cells at 10^-5 M; type: cell-based; how it was run: as §2
[15] = molecular target: Substance-P receptor (Homo sapiens) (UniProt P25103); assay: Displacement of [125I]BH-SP from NK1 receptor in human U373MG cells at 10^-5 M; type: cell-based; conditions: U-373MG ATCC; how it was run: as §1
[16] = molecular target: Neuromedin-K receptor (Homo sapiens) (UniProt P29371); assay: Displacement of [3H]SR142801 from human recombinant NK3 receptor expressed in CHO cells at 10^-5 M; type: cell-based; how it was run: as §2
[17] = molecular target: Prostaglandin E2 receptor EP2 subtype (Homo sapiens) (UniProt P43116); assay: Displacement of [3H]PGE2 from human recombinant prostanoid EP2 receptor expressed in HEK293 cells at 10^-5 M; type: cell-based; how it was run: as §1
Rattus norvegicus [18] = species on record: Rattus norvegicus; assay: Displacement of [[…]]batrachotoxin from rat cerebral cortex Sodium channel site 2 at 10^-5 M; type: tissue-based
Rattus norvegicus [19] = species on record: Rattus norvegicus; assay: Displacement of [3H]alpha,beta-MeATP from rat urinary bladder P2X receptor at 10^-5 M; how it was run: as §2
[20] = molecular target: Histamine H2 receptor (Homo sapiens) (UniProt P25021); assay: Displacement of [125I]APT from human recombinant histamine H2 receptor expressed in CHO cells at 10^-5 M; type: cell-based; how it was run: as §1
CHO = assay: Displacement of [3H]DADLE from human recombinant delta-type 2 opioid receptor expressed in CHO cells at 10^-5 M; type: cell-based; how it was run: as §1
Rattus norvegicus [21] = assay: Anticonvulsant activity in pilocarpine-induced status epilepticus Sprague-Dawley rat model at 30 mg/kg, ip after 1 hr during post stage 3 seizure; type: functional, organism-based; how it was run: as §3
[22] = molecular target: Adrenergic receptor alpha-2 (Rattus norvegicus) (UniProt P22086+P19328+P22909); assay: Displacement of [3H]RX 821002 from rat cerebral cortex Alpha-2 adrenergic receptor at 10^-5 M; type: tissue-based; how it was run: as §1
Rattus norvegicus [23] = species on record: Rattus norvegicus; assay: Displacement of […] from rat cerebral cortex GABA-gated chloride channel at 10^-5 M; type: tissue-based; how it was run: as §1
Rattus norvegicus [24] = assay: Anticonvulsant activity in pilocarpine-induced status epilepticus Sprague-Dawley rat model at 30 mg/kg, ip after 2 hrs during post stage 3 seizure; type: functional, organism-based; how it was run: as §3
Mus musculus [25] = assay: Anticonvulsant activity in mouse assessed as protection against maximal electric shock-induced seizures at 30 mg/kg, ip measured after 4 hrs; type: functional, organism-based
How it was run: (§4)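 Mice dosed ip with suspension in 0.5% methylcellulose; maximal electroshock applied at the listed time after dosing. Protection = abolition of hindlimb tonic extension component of seizure; reported as animals protected/animals tested.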

[26] = molecular target: Beta-2 adrenergic receptor (Homo sapiens) (UniProt P07550); assay: Displacement of [3H](-)CGP12177 from human recombinant Beta-2 adrenergic receptor expressed in CHO cells at 10^-5 M; type: cell-based; how it was run: as §1
Rattus norvegicus [27] = species on record: Rattus norvegicus; assay: Displacement of [125I][Tyr4]bombesin from rat cerebral cortex Bombesin receptor at 10^-5 M; type: tissue-based; how it was run: as §1
Mus musculus [28] = assay: Anticonvulsant activity in mouse assessed as protection against maximal electric shock-induced seizures at 30 mg/kg, ip measured after 0.5 hrs; type: functional, organism-based; how it was run: as §4
[29] = molecular target: 5-hydroxytryptamine receptor 5A (Homo sapiens) (UniProt P47898); assay: Displacement of [3H]LSD from human recombinant 5-HT5A receptor expressed in HEK293 cells at 10^-5 M; type: cell-based; how it was run: as §1
[30] = molecular target: Nociceptin receptor (Homo sapiens) (UniProt P41146); assay: Displacement of [3H]nociceptin from human recombinant Nociceptin receptor expressed in HEK293 cells at 10^-5 M; type: cell-based; how it was run: as §2
[31] = molecular target: Histamine H1 receptor (Homo sapiens) (UniProt P35367); assay: Displacement of [3H]pyrilamine from human recombinant histamine H1 receptor expressed in HEK293 cells at 10^-5 M; type: cell-based; how it was run: as §2
Mus musculus [32] = assay: Anticonvulsant activity in mouse assessed as protection against maximal electric shock-induced seizures at 3 mg/kg, ip measured after 0.5 hrs; type: functional, organism-based; how it was run: as §4

Chain of Histamine H2 receptor (Homo sapiens) (P25021 whole entry): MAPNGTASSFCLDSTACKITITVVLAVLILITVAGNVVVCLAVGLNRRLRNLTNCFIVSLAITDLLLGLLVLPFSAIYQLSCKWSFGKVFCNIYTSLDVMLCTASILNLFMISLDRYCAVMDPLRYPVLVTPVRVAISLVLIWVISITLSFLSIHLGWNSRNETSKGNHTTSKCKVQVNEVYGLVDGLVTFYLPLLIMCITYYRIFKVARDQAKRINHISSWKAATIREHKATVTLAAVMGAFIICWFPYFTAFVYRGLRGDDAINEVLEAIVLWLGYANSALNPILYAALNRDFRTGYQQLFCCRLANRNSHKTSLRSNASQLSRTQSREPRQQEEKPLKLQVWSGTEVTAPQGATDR
Chain of Galanin receptor type 1 (Homo sapiens) (P47211 whole entry): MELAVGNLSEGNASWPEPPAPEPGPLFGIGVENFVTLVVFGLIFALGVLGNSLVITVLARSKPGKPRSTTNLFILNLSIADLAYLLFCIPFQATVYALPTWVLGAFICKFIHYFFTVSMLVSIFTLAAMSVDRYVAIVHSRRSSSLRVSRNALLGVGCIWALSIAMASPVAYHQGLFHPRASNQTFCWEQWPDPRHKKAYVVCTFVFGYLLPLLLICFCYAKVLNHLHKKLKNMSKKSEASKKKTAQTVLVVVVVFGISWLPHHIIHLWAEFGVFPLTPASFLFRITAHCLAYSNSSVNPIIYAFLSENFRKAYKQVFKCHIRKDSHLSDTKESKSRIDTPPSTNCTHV
Chain of Prostaglandin E2 receptor EP2 subtype (Homo sapiens) (P43116 whole entry): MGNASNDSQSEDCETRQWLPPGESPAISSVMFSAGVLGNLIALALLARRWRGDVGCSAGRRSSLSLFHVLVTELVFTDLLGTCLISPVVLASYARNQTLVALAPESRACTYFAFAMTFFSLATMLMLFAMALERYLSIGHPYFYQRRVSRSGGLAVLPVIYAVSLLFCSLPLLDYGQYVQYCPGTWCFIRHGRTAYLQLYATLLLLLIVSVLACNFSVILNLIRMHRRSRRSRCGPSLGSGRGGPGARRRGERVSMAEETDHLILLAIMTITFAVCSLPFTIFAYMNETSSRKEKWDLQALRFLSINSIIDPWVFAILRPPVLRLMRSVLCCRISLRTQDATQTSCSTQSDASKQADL
Chain of 5-hydroxytryptamine receptor 7 (Homo sapiens) (P34969 whole entry): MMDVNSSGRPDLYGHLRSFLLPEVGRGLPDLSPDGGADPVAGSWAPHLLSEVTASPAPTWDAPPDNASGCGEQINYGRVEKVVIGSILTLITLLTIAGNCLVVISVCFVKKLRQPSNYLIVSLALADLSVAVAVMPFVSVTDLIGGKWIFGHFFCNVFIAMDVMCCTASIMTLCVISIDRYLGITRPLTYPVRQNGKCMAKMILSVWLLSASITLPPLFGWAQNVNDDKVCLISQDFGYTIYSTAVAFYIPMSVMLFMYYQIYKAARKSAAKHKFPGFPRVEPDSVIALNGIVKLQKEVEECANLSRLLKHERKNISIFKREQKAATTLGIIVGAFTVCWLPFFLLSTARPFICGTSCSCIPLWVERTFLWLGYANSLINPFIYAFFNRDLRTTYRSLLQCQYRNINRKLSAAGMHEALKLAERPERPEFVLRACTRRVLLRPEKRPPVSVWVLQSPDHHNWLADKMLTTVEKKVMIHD
Chain of Nociceptin receptor (Homo sapiens) (P41146 whole entry): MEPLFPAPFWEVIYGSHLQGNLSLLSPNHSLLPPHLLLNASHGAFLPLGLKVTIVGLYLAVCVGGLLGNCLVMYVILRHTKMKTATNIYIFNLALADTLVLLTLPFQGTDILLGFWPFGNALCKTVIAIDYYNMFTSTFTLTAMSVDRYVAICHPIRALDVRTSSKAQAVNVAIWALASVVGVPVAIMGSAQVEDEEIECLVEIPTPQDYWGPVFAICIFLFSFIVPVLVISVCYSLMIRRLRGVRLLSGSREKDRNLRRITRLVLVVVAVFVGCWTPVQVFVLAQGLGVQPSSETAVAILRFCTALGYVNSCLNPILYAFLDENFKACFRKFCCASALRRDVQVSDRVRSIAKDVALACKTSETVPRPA
Chain of Substance-P receptor (Homo sapiens) (P25103 whole entry): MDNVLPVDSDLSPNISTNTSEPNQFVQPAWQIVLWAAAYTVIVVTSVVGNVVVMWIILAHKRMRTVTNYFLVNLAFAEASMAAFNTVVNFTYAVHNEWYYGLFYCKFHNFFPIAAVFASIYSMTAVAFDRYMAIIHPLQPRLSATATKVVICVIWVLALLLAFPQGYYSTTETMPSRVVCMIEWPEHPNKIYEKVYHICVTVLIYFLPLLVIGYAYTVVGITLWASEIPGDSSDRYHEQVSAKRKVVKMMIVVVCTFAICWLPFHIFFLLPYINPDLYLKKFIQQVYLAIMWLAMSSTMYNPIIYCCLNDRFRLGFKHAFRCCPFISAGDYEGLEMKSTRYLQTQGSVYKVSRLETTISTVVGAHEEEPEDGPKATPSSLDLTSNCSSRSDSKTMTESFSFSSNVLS
Chain of Sodium-dependent serotonin transporter (Homo sapiens) (P31645 whole entry, looked up): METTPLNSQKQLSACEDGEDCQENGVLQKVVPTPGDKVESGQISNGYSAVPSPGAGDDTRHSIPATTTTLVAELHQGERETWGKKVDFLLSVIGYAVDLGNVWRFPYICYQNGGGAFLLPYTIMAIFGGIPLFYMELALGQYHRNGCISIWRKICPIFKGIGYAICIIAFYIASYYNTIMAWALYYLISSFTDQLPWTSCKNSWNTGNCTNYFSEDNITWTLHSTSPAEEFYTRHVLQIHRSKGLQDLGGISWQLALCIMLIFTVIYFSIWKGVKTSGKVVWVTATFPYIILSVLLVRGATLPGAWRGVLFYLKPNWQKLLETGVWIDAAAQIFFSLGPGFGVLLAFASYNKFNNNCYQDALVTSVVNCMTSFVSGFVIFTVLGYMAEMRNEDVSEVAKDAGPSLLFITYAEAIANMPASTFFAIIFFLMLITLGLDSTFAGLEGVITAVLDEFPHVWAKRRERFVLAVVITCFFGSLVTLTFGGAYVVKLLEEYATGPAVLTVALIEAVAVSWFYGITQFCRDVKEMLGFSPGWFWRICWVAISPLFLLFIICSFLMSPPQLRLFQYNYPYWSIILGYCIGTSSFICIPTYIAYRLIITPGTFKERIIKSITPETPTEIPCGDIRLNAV
Chain of Beta-2 adrenergic receptor (Homo sapiens) (P07550 whole entry, looked up): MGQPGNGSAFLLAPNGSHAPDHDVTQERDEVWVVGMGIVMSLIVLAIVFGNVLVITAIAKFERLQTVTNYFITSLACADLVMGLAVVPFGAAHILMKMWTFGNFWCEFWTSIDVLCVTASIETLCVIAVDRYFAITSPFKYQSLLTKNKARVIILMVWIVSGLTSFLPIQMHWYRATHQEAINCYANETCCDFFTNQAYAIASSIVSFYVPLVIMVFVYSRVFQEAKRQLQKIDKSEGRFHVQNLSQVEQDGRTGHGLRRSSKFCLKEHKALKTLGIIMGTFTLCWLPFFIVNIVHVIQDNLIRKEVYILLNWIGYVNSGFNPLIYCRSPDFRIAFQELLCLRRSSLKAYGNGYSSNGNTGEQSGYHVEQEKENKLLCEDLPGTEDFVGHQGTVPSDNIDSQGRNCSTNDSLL
Chain of Mu-type opioid receptor (Homo sapiens) (P35372 whole entry): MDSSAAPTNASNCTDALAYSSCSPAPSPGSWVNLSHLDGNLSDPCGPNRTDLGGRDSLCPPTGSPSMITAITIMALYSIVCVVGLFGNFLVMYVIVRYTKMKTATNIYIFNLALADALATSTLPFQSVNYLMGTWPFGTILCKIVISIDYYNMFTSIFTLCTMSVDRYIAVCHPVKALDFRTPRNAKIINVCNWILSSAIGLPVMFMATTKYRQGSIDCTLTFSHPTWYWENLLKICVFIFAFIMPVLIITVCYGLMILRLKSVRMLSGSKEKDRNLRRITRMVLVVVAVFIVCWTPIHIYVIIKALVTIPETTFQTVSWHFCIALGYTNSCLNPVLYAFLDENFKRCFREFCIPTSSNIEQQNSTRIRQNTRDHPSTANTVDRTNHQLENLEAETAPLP
Chain of Neuromedin-K receptor (Homo sapiens) (P29371 whole entry): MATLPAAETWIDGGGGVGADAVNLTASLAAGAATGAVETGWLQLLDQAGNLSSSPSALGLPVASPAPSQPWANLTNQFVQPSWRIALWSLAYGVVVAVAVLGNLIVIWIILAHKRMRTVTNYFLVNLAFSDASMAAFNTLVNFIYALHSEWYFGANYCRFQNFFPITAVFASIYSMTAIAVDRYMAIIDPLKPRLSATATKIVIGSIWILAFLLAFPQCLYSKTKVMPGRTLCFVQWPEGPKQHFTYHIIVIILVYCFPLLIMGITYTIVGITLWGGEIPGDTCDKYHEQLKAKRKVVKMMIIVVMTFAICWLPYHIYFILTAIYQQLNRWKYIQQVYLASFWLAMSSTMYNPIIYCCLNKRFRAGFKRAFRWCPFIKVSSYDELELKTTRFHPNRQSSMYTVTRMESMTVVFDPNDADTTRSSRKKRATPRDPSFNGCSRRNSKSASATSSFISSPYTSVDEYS
Chain of Type-2 angiotensin II receptor (Homo sapiens) (P50052 whole entry): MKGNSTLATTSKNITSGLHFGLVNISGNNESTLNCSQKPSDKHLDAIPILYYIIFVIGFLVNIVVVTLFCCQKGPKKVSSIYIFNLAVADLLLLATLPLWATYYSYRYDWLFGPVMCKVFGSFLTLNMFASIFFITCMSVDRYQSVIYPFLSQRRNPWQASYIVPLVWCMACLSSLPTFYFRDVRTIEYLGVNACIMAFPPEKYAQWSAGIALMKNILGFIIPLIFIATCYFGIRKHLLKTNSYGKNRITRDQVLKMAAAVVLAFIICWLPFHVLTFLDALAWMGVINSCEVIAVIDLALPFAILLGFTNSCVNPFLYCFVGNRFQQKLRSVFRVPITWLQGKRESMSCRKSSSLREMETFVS

Row | SMILES | inhibition (Jurkat) | inhibition [1] | inhibition [2] | Activity (Rattus norvegicus [3]) | inhibition [4] | inhibition [5] | Activity (Rattus norvegicus [6]) | inhibition [7] | inhibition [8] | inhibition (Rattus norvegicus [9]) | Activity (Mus musculus [10]) | inhibition [11] | inhibition (Rattus norvegicus [12]) | inhibition [13] | inhibition [14] | inhibition [15] | inhibition [16] | inhibition [17] | inhibition (Rattus norvegicus [18]) | inhibition (Rattus norvegicus [19]) | further results
1 | Cc1cccc(C)c1OCCOCCN[C@@H](C)CO | 95.6% | 57.4% | 11.7% | inactive | -4% | 24.6% | inactive | -0.4% | 4.4% | 17.7% | inactive | -2% | 65.9% | 40.2% | 91.4% | 51.7% | 15% | 11.2% | 79% | 4.8% | inhibition [20]: 17.1%; inhibition (CHO): -2.2%; Activity (Rattus norvegicus [21]): inactive; inhibition [22]: 35.5%; inhibition (Rattus norvegicus [23]): 4.6%; Activity (Rattus norvegicus [24]): inactive; Activity (Mus musculus [25]): inactive; inhibition [26]: 5.7%; inhibition (Rattus norvegicus [27]): -5.4%; Activity (Mus musculus [28]): Active; inhibition [29]: 10.7%; inhibition [30]: 0.2%; inhibition [31]: 14.1%; Activity (Mus musculus [32]): inactive
2 | Cc1cccc(C)c1OCCOCCN[C@H](C)CO | 92.9% | 44.1% | 6.4% | inactive | -0.8% | 24.5% | inactive | -0.7% | 8.5% | 0.8% | inactive | -5.5% | 43.6% | 23.6% | 96.5% | 17.3% | 8% | 3.4% | 54.9% | 3.5% | inhibition [20]: 0.6%; inhibition (CHO): -1.7%; Activity (Rattus norvegicus [21]): inactive; inhibition [22]: 42.8%; inhibition (Rattus norvegicus [23]): -7.6%; Activity (Rattus norvegicus [24]): inactive; Activity (Mus musculus [25]): inactive; inhibition [26]: 2%; inhibition (Rattus norvegicus [27]): -1.4%; Activity (Mus musculus [28]): Active; inhibition [29]: 4.2%; inhibition [30]: 1.5%; inhibition [31]: 22.7%; Activity (Mus musculus [32]): inactive
